Assay results gathered from unrelated publications.

SMILES | target or system | observed | method | strain | time | quantity | result
Cc1ccc(Cn2cc(C(=O)NN)c(=O)c3cc(Oc4ccccc4)ccc32)cc1 | Trypanosoma brucei | parasite growth | – | RHODESIENSE | – | EC50 | 0.5 µM
O=C(O)c1ccc2c(c1)nc(Nc1cccc(Cl)c1)c1ccncc12 | SK-MES-1 | cell growth or viability | resazurin | – | 48 h | IC50 | 6.9 µM
Nc1ccc(/C=C/C(=O)N2CCc3c(oc4c(-c5ccc(F)cc5)cc(-c5ccc(C(=O)N6CCOCC6)nn5)cc34)C2)cn1 | CFPAC-1 | cell growth or viability | CCK-8 | – | 72 h | IC50 | > 20 µM
Cc1[nH]c(C(=O)Nc2ccc(C(=O)NCC(=O)O)cc2N2CCN(C(=O)OC(C)(C)C)CC2)c(Cl)c1Cl | Enterococcus faecium | microbial growth | broth dilution | ATCC35667 | – | MIC | > 32 µg/mL
C=CC(=O)NC1CCN(c2ncc3ncnc(Nc4ccc(Oc5ccc6c(c5)ncn6C)c(C)c4)c3n2)CC1 | DoTc2-4510 | cell growth or viability | – | – | – | EC50 | 5.24 µM
Cc1cc(C)c(C#N)c(SCC(=O)c2cccc(N)c2)n1 | Trypanosoma brucei | parasite growth | resazurin | – | – | EC50 | > 64 µM
Cc1[nH]c(C(=O)Nc2ccc(C(=O)NCC(=O)O)cc2N2CC[C@@H](N)C2)c(Cl)c1Cl.Cl | Enterococcus faecium | microbial growth | broth dilution | ATCC35667 | – | MIC | > 32 µg/mL
Cc1cc(C)c(C(N)=O)c(SCC(=O)c2ccc(Cl)cc2Cl)n1 | Trypanosoma brucei | parasite growth | resazurin | RHODESIENSE | – | EC50 | > 64 µM
COc1ccc2c(c1)c(=O)c(C(=O)N/N=C/c1ccc([N+](=O)[O-])s1)cn2Cc1ccccc1 | Trypanosoma brucei | parasite growth | resazurin | – | 72 h | EC50 | 0.41 µM
Cc1cc(C)c(C#N)c(SC2COc3ccccc3C2=O)n1 (stereo not drawn) | Trypanosoma brucei | parasite growth | resazurin | – | – | EC50 | 51.2 µM
Cc1[nH]c(C(=O)Nc2ccc(C(=O)NCC(=O)O)cc2N2CCNCC2)c(Cl)c1Cl.Cl | Enterococcus faecium | microbial growth | broth dilution | ATCC35667 | – | MIC | > 32 µg/mL
Cc1cc(C)c(C#N)c(SCC(=O)c2ccccn2)n1 | Trypanosoma brucei | parasite growth | resazurin | RHODESIENSE | – | EC50 | 18 µM
Nc1ccc(/C=C/C(=O)NCc2cc3cc(-c4ccc(C(=O)N5CCC(F)(F)CC5)cc4)cc(-c4ccc(F)cc4)c3o2)cn1 | CFPAC-1 | cell growth or viability | CCK-8 | – | 72 h | IC50 | > 20 µM
Cn1nnc(-c2cccnc2SCC(=O)c2ccc(F)cc2)n1 | Trypanosoma brucei | parasite growth | resazurin | RHODESIENSE | – | EC50 | > 64 µM
CC(C)(C)OC(=O)N[C@H]1CCN(c2cc(C(=O)NCC(=O)O)ccc2NC(=O)c2cc(Br)c(Br)[nH]2)C1 | Enterococcus faecium | microbial growth | broth dilution | ATCC35667 | – | MIC | > 32 µg/mL
